Measurements: ChEMBL document CHEMBL4251600, “Bioactive products from singlet oxygen photooxygenation of cannabinoids” (Eur J Med Chem, 2018)
Values after ≈ are worked out from the molar mass of the structure shown. Active and inactive are the calls of the source. No cut-off for these calls is given here.

What was measured:
Pichia kudriavzevii = test: Antifungal activity against Candida krusei by modified CLSI based method; type: functional, organism-based
LLC-PK1 = test: Cytotoxicity against pig LLC-PK1 cells assessed as cell growth inhibition incubated for 48 hrs by neutral red dye based assay; design: species or system Sus scrofa; conditions: Sus scrofa, LLC-PK1, 48 h; read-out: IC50
Cryptococcus neoformans = test: Antifungal activity against Cryptococcus neoformans by alamar blue assay; type: functional, organism-based
Staphylococcus aureus [1] = test: Antimicrobial activity against Staphylococcus aureus by modified CLSI based method; type: functional, organism-based
SK-MEL [2] = test: Anticancer activity against human SK-MEL cells assessed as cell growth inhibition up to 10 ug/ml incubated for 48 hrs by neutral red dye based assay; type: functional
Staphylococcus aureus [3] = test: Antimicrobial activity against methicillin-resistant Staphylococcus aureus by modified CLSI based method; type: functional, organism-based
Leishmania donovani = test: Antileishmanial activity against Leishmania donovani promastigotes incubated for 48 hrs by alamar blue assay; type: functional, organism-based
Nakaseomyces glabratus = test: Antifungal activity against Candida glabrata by modified CLSI based method; type: functional, organism-based
Plasmodium falciparum [4] = test: Antiplasmodial activity against chloroquine-resistant Plasmodium falciparum W2 infected in red blood cells incubated for 72 hrs by parasite LDH release based colorimetric assay; type: functional, organism-based; conditions: W2, 72 h
Plasmodium falciparum [5] = test: Antiplasmodial activity against chloroquine-sensitive Plasmodium falciparum D6 infected in red blood cells incubated for 72 hrs by parasite LDH release based colorimetric assay; type: functional, organism-based; conditions: D6, 72 h
Cannabinoid receptor 1 [6] = molecular target: T1, Cannabinoid receptor 1 (Homo sapiens, UniProt P21554); test: Displacement of [3H]CP-55,940 from recombinant human full length CB1 receptor expressed in HEK293 cell membranes after 90 mins by topcount method
Cannabinoid receptor 1 [7] = molecular target: T1, Cannabinoid receptor 1; test: Agonist activity at recombinant human full length CB1 receptor expressed in HEK293 cell membranes after 2 hrs by [35S]GTP-gammaS binding assay; type: functional
In short: (§1)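 Membranes (20 µg/well) from HEK293 cells stably transfected with human CB1 or CB2 cDNA were incubated with test compound and 0.5 nM [35S]-GTP-γS. Buffer: 50 mM Tris-HCl, 0.2 mM EGTA, 9 mM MgCl2, 150 mM NaCl, 50 µM GDP, 1.4 mg/ml BSA. Incubation ran 2 h at 30°C and was stopped by vacuum filtration through GF/B filters with cold Tris-HCl. Nonspecific binding was taken with 40 µM GTP-γS.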

Cannabinoid receptor 2 [8] = molecular target: T2, Cannabinoid receptor 2 (Homo sapiens, UniProt P34972); test: Displacement of [3H]CP-55,940 from recombinant human full length CB2 receptor expressed in HEK293 cell membranes after 90 mins by topcount method
Cannabinoid receptor 2 [9] = molecular target: T2, Cannabinoid receptor 2; test: Agonist activity at recombinant human full length CB2 receptor expressed in HEK293 cell membranes after 2 hrs by [35S]GTP-gammaS binding assay; type: functional; in short: as §1
SK-MEL [10] = test: Anticancer activity against human SK-MEL cells assessed as cell growth inhibition incubated for 48 hrs by neutral red dye based assay; type: functional
SK-OV-3 [11] = test: Anticancer activity against human SKOV3 cells assessed as cell growth inhibition up to 10 ug/ml incubated for 48 hrs by neutral red dye based assay; type: functional
BT-549 = test: Anticancer activity against human BT549 cells assessed as cell growth inhibition incubated for 48 hrs by neutral red dye based assay; type: functional; conditions: BT-549, 48 h
KB [12] = test: Anticancer activity against human KB cells assessed as cell growth inhibition up to 10 ug/ml incubated for 48 hrs by neutral red dye based assay; type: functional
Vero = test: Cytotoxicity against African green monkey Vero cells assessed as cell growth inhibition incubated for 48 hrs by neutral red dye based assay; conditions: Chlorocebus sabaeus
KB [13] = test: Anticancer activity against human KB cells assessed as cell growth inhibition incubated for 48 hrs by neutral red dye based assay; type: functional
SK-OV-3 [14] = test: Anticancer activity against human SKOV3 cells assessed as cell growth inhibition incubated for 48 hrs by neutral red dye based assay; type: functional; conditions: SK-OV-3, 48 h
[15] = Cryptococcus neoformans, read-out: IC50
[16] = Cryptococcus neoformans, read-out: MIC
[17] = Staphylococcus aureus, read-out: IC50
[18] = Staphylococcus aureus, read-out: MIC
[19] = Leishmania donovani, 48 h, read-out: IC50
[20] = Leishmania donovani, 48 h, read-out: IC90

T2 sequence (P34972 whole entry): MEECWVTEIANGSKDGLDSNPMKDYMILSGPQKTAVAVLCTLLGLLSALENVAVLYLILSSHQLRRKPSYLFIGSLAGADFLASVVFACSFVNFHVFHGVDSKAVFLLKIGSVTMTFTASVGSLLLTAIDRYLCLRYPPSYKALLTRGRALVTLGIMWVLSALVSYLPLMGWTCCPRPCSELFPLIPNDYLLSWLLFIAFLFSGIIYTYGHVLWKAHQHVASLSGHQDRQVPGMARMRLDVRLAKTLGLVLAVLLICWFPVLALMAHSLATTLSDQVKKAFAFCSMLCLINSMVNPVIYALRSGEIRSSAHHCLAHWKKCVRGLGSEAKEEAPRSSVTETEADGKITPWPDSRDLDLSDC
T1 sequence (P21554 whole entry): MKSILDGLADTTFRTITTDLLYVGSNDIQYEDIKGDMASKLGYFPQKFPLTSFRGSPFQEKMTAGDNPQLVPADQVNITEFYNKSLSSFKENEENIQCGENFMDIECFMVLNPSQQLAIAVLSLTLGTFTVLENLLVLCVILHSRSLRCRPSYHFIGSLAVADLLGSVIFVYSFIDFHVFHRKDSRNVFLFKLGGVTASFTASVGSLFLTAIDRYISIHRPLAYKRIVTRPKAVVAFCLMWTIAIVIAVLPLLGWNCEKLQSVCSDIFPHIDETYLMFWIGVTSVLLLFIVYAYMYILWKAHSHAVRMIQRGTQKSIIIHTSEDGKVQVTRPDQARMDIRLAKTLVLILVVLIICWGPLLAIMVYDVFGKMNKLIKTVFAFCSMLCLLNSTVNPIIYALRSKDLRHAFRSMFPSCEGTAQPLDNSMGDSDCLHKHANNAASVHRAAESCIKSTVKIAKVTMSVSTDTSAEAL

Compound	IC50 (Pichia kudriavzevii)	IC50 (Nakaseomyces glabratus)	MIC (Nakaseomyces glabratus)	MIC (Pichia kudriavzevii)	IC50 (Cryptococcus neoformans; [15]) [µg/mL]	MIC (Cryptococcus neoformans; [16]) [µg/mL]	IC50 (Staphylococcus aureus [1]; [17]) [µg/mL]	IC50 (Leishmania donovani; [19]) [µg/mL]	IC90 (Leishmania donovani; [20]) [µg/mL]	IC50 (Plasmodium falciparum [4]) [µg/mL]	IC50 (Plasmodium falciparum [5]) [µg/mL]	IC50 (Cannabinoid receptor 1 [6]) [nM]	Ki (Cannabinoid receptor 1 [6]) [nM]	IC50 (Cannabinoid receptor 2 [8]) [nM]	Ki (Cannabinoid receptor 2 [8]) [nM]	other results
C=C1C[C@H]2C3=C(OC(C)(C)[C@@H]2CC1OO)C(=O)C(CCCCC)=CC3=O (stereo in doubt; 26)	20 µg/mL (≈ 55.5 µM)															IC50 (LLC-PK1): 9.95 µg/mL (≈ 27.6 µM); IC50 (Cryptococcus neoformans): 2.05 µg/mL (≈ 5.69 µM); MIC (Cryptococcus neoformans): 5 µg/mL (≈ 13.9 µM); IC50 (Staphylococcus aureus [1]): 2.41 µg/mL (≈ 6.69 µM); MIC (Staphylococcus aureus [1]): 5 µg/mL (≈ 13.9 µM); IC50 (SK-MEL [2]): Not Active; IC50 (Staphylococcus aureus [3]): 15.3 µg/mL (≈ 42.4 µM); IC50 (Leishmania donovani): 3.1 µg/mL (≈ 8.6 µM); IC90 (Leishmania donovani): 8 µg/mL (≈ 22.2 µM)
C=C1C[C@H]2C3=C(OC(C)(C)[C@@H]2C[C@H]1O)C(=O)C(CCCCC)=CC3=O	Not Active	Not Active	inactive	inactive	1.84 (≈ 5.34 µM)	5 (≈ 14.5 µM)	2.03 (≈ 5.89 µM)	0.6 (≈ 1.74 µM)	1.3 (≈ 3.77 µM)							MIC (Staphylococcus aureus [1]; [18]): 2.5 µg/mL (≈ 7.26 µM); MIC (Staphylococcus aureus [3]; Staphylococcus aureus): 10 µg/mL (≈ 29 µM); IC50 (Staphylococcus aureus [3]; [17]): 5.53 µg/mL (≈ 16.1 µM)
CCCCCc1cc2c(c(OS(=O)(=O)c3ccc(C)cc3)c1)C1=C(CC[C@](C)(O)[C@H]1OCC)C(C)(C)O2								4.5 (≈ 8.51 µM)	22 (≈ 41.6 µM)	1.8 (≈ 3.4 µM)	2.2 (≈ 4.16 µM)					
CCCCCc1cc(OC(C)=O)c2c(c1)OC(C)(C)[C@@H]1CC=C(C)C[C@@H]21												88	44	316	158	IC50 (Cannabinoid receptor 1 [7]): 87 nM; Ki (Cannabinoid receptor 1 [7]): 43 nM; IC50 (Cannabinoid receptor 2 [9]): 518 nM; Ki (Cannabinoid receptor 2 [9]): 259 nM
CCCCCc1cc2c(c(OS(=O)(=O)c3ccc(C)cc3)c1)[C@H]1[C@@H](CC=C(C)[C@@H]1OO)C(C)(C)O2												1020	512	851	426	
C=C1CC[C@@H]2[C@H](c3c(cc(CCCCC)cc3OS(=O)(=O)c3ccc(C)cc3)OC2(C)C)[C@@H]1OO								3.1 (≈ 6.19 µM)	6.5 (≈ 13 µM)							
CCCCCC1=CC(=O)C2=C(OC(C)(C)c3ccc(C)cc32)C1=O	Not Active	Not Active	inactive	inactive	4.44 (≈ 13.7 µM)	20 (≈ 61.6 µM)	> 20									IC50 (SK-MEL [10]): 7.6 µg/mL (≈ 23.4 µM); IC50 (SK-OV-3 [11]): Not Active; IC50 (LLC-PK1): 5.65 µg/mL (≈ 17.4 µM); MIC (Staphylococcus aureus [1]): inactive; IC50 (BT-549): 6.05 µg/mL (≈ 18.6 µM); IC50 (Staphylococcus aureus [3]): Not Active; MIC (Staphylococcus aureus [3]): inactive; IC50 (KB [12]): Not Active
N=C(N)c1ccc(OCCCCCOc2ccc(C(=N)N)cc2)cc1 [PENTAMIDINE]									2 (≈ 5.87 µM)							
CCCCCC1=CC(=O)C2=C(OC(C)(C)[C@@H]3C=CC(C)(OO)C[C@@H]23)C1=O (stereo not given in full)					0.93 (≈ 2.58 µM)	2.5 (≈ 6.94 µM)	1.3 (≈ 3.61 µM)	0.7 (≈ 1.94 µM)	1.2 (≈ 3.33 µM)							MIC (Nakaseomyces glabratus; Nakaseomyces glabratus): 10 µg/mL (≈ 27.7 µM); IC50 (Nakaseomyces glabratus; Nakaseomyces glabratus, read-out: IC50): 6.54 µg/mL (≈ 18.1 µM); MIC (Pichia kudriavzevii; Pichia kudriavzevii): 10 µg/mL (≈ 27.7 µM); IC50 (Pichia kudriavzevii; Pichia kudriavzevii, read-out: IC50): 5.77 µg/mL (≈ 16 µM); MIC (Staphylococcus aureus [1]; [18]): 2.5 µg/mL (≈ 6.94 µM); MIC (Staphylococcus aureus [3]; Staphylococcus aureus): 5 µg/mL (≈ 13.9 µM); IC50 (Staphylococcus aureus [3]; [17]): 2.63 µg/mL (≈ 7.3 µM)
CCCCCc1cc(O)c2c(c1)OC(C)(C)C1=C2C(OC(C)=O)C(C)(OC)CC1 (stereo not given)										3 (≈ 7.45 µM)	3.3 (≈ 8.2 µM)	2800	1400	1980	990	
C[C@@H]1CC[C@H]2[C@@H](C)C(=O)O[C@@H]3O[C@@]4(C)CC[C@@H]1[C@]32OO4 [ARTEMISININ]										0.014 (≈ 0.0496 µM)						
C=C1C[C@H]2c3c(O)cc(CCCCC)cc3OC(C)(C)[C@@H]2C[C@H]1O	Not Active	Not Active	inactive	inactive	8.34 (≈ 25.2 µM)		10.7 (≈ 32.4 µM)			1.7 (≈ 5.14 µM)	2.4 (≈ 7.26 µM)					MIC (Cryptococcus neoformans): inactive; MIC (Staphylococcus aureus [1]): inactive; IC50 (Staphylococcus aureus [3]): Not Active; MIC (Staphylococcus aureus [3]): inactive
CCCCCC1=CC(=O)C2=C(OC(C)(C)[C@@H]3CC[C@](C)(OCC)C=C23)C1=O	Not Active	Not Active	inactive	inactive	0.7 (≈ 1.88 µM)	2.5 (≈ 6.71 µM)	1.35 (≈ 3.62 µM)	0.06 (≈ 0.161 µM)	0.13 (≈ 0.349 µM)	0.2 (≈ 0.537 µM)	0.16 (≈ 0.43 µM)	1840	919	4070	2030	IC50 (Vero): 4.1 µg/mL (≈ 11 µM); IC50 (LLC-PK1): 2.25 µg/mL (≈ 6.04 µM); IC50 (KB [13]): 5.25 µg/mL (≈ 14.1 µM); MIC (Staphylococcus aureus [1]; [18]): 2.5 µg/mL (≈ 6.71 µM); IC50 (BT-549): 4.2 µg/mL (≈ 11.3 µM); MIC (Staphylococcus aureus [3]; Staphylococcus aureus): 2.5 µg/mL (≈ 6.71 µM); IC50 (Staphylococcus aureus [3]; [17]): 1.36 µg/mL (≈ 3.65 µM); IC50 (SK-OV-3 [14]): 4.35 µg/mL (≈ 11.7 µM)
